Data published in ChEMBL document CHEMBL4346667 (Eur J Med Chem, 2019).
Active and inactive are the calls of the source. No cut-off for these calls is given here.

Tested on: L02
Experiment: Antiproliferative activity against human HL7702 cells assessed as reduction in cell viability after 48 hrs by MTT assay
Assay type: functional, cell-based
Settings: L02, 48 h
How it was run: (§1)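 Cells grown at 37 °C, 5% CO2; HeLa, HepG2, H8, HL7702 in RPMI 1640 + 10% fetal calf serum, others in high-glucose DMEM + 10% fetal calf serum. Log-phase cells seeded at 4000-12000/well by doubling time. Attached cells were given 10-fold dilutions, 100 µM to 10 nM (DMSO 0.1% v/v), for 48 h. MTT (2 mg/mL) 4 h, formazan in DMSO, A492. IC50 from triplicate means.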

**Q.** With `COc1cc([C@@H]2c3cc4c(cc3[C@@H](Nc3ccc5cn[nH]c5c3)[C@H]3COC(=O)[C@H]23)OCO4)cc(OC)c1OC` as the compound, how does the IC50 read?
**A.** 38.4 µM

**Q.** With `COc1cc([C@@H]2c3cc4c(cc3[C@H](O)[C@H]3COC(=O)[C@H]23)OCO4)cc(OC)c1OC` [PODOFILOX] as the compound, how does the IC50 read?
**A.** 5 µM

**Q.** For `COc1cc([C@@H]2c3cc4c(cc3[C@@H](Nc3cccc5cc[nH]c35)[C@H]3COC(=O)[C@H]23)OCO4)cc(OC)c1OC`, which IC50 is on record?
**A.** 30.5 µM

**Q.** With `COc1cc([C@@H]2c3cc4c(cc3[C@@H](Nc3cccc5[nH]ccc35)[C@H]3COC(=O)[C@H]23)OCO4)cc(OC)c1OC` as the compound, how does the IC50 read?
**A.** 33.6 µM

Tested on: HepG2
Experiment: Antiproliferative activity against human HepG2 cells assessed as reduction in cell viability after 48 hrs by MTT assay
Assay type: functional, cell-based
Settings: HepG2, 48 h
How it was run: as §1

**Q.** Which IC50 does the source give for `COc1cc([C@@H]2c3cc4c(cc3[C@@H](Nc3ccc5cn[nH]c5c3)[C@H]3COC(=O)[C@H]23)OCO4)cc(OC)c1OC` here?
**A.** 1.9 µM

**Q.** Which IC50 does the source give for `COc1cc([C@@H]2c3cc4c(cc3[C@H](O)[C@H]3COC(=O)[C@H]23)OCO4)cc(OC)c1OC` [PODOFILOX] here?
**A.** 2.4 µM

**Q.** For `COc1cc([C@@H]2c3cc4c(cc3[C@@H](Nc3cccc5cc[nH]c35)[C@H]3COC(=O)[C@H]23)OCO4)cc(OC)c1OC`, which IC50 is on record?
**A.** 2.5 µM

**Q.** With `COc1cc([C@@H]2c3cc4c(cc3[C@@H](Nc3cccc5[nH]ccc35)[C@H]3COC(=O)[C@H]23)OCO4)cc(OC)c1OC` as the compound, how does the IC50 read?
**A.** 1.8 µM

Tested on: HeLa
Experiment: Antiproliferative activity against human HeLa cells assessed as reduction in cell viability after 48 hrs by MTT assay
Assay type: functional, cell-based
Settings: not given
How it was run: as §1

**Q.** For `COc1cc([C@@H]2c3cc4c(cc3[C@@H](Nc3ccc5cn[nH]c5c3)[C@H]3COC(=O)[C@H]23)OCO4)cc(OC)c1OC`, which IC50 is on record?
**A.** 0.8 µM

**Q.** Which IC50 does the source give for `COc1cc([C@@H]2c3cc4c(cc3[C@H](O)[C@H]3COC(=O)[C@H]23)OCO4)cc(OC)c1OC` [PODOFILOX] here?
**A.** 6.9 µM

**Q.** Which IC50 does the source give for `COc1cc([C@@H]2c3cc4c(cc3[C@@H](Nc3cccc5cc[nH]c35)[C@H]3COC(=O)[C@H]23)OCO4)cc(OC)c1OC` here?
**A.** 3.8 µM

**Q.** For `COc1cc([C@@H]2c3cc4c(cc3[C@@H](Nc3cccc5[nH]ccc35)[C@H]3COC(=O)[C@H]23)OCO4)cc(OC)c1OC`, which IC50 is on record?
**A.** 2.1 µM

Tested on: not listed separately
Experiment: Antiproliferative activity against human H8 cells assessed as reduction in cell viability after 48 hrs by MTT assay
Assay type: functional, cell-based
Settings: not given
How it was run: as §1

**Q.** Which IC50 does the source give for `COc1cc([C@@H]2c3cc4c(cc3[C@@H](Nc3ccc5cn[nH]c5c3)[C@H]3COC(=O)[C@H]23)OCO4)cc(OC)c1OC` here?
**A.** 65.5 µM

**Q.** Which IC50 does the source give for `COc1cc([C@@H]2c3cc4c(cc3[C@H](O)[C@H]3COC(=O)[C@H]23)OCO4)cc(OC)c1OC` [PODOFILOX] here?
**A.** 8.4 µM

**Q.** Which IC50 does the source give for `COc1cc([C@@H]2c3cc4c(cc3[C@@H](Nc3cccc5cc[nH]c35)[C@H]3COC(=O)[C@H]23)OCO4)cc(OC)c1OC` here?
**A.** 19.4 µM

**Q.** With `COc1cc([C@@H]2c3cc4c(cc3[C@@H](Nc3cccc5[nH]ccc35)[C@H]3COC(=O)[C@H]23)OCO4)cc(OC)c1OC` as the compound, how does the IC50 read?
**A.** 29.2 µM

Tested on: A549
Experiment: Antiproliferative activity against human A549 cells assessed as reduction in cell viability after 48 hrs by MTT assay
Assay type: functional, cell-based
Settings: A549, 48 h
How it was run: as §1

**Q.** For `COc1cc([C@@H]2c3cc4c(cc3[C@@H](Nc3ccc5cn[nH]c5c3)[C@H]3COC(=O)[C@H]23)OCO4)cc(OC)c1OC`, which IC50 is on record?
**A.** 1 µM

**Q.** With `COc1cc([C@@H]2c3cc4c(cc3[C@H](O)[C@H]3COC(=O)[C@H]23)OCO4)cc(OC)c1OC` [PODOFILOX] as the compound, how does the IC50 read?
**A.** 2.6 µM

**Q.** With `COc1cc([C@@H]2c3cc4c(cc3[C@@H](Nc3cccc5cc[nH]c35)[C@H]3COC(=O)[C@H]23)OCO4)cc(OC)c1OC` as the compound, how does the IC50 read?
**A.** 2.2 µM

**Q.** With `COc1cc([C@@H]2c3cc4c(cc3[C@@H](Nc3cccc5[nH]ccc35)[C@H]3COC(=O)[C@H]23)OCO4)cc(OC)c1OC` as the compound, how does the IC50 read?
**A.** 2.4 µM

Tested on: MRC5
Experiment: Antiproliferative activity against human MRC5 cells assessed as reduction in cell viability after 48 hrs by MTT assay
Assay type: functional, cell-based
Settings: MRC5, 48 h
How it was run: as §1

**Q.** Which IC50 does the source give for `COc1cc([C@@H]2c3cc4c(cc3[C@@H](Nc3ccc5cn[nH]c5c3)[C@H]3COC(=O)[C@H]23)OCO4)cc(OC)c1OC` here?
**A.** 53.6 µM

**Q.** For `COc1cc([C@@H]2c3cc4c(cc3[C@H](O)[C@H]3COC(=O)[C@H]23)OCO4)cc(OC)c1OC` [PODOFILOX], which IC50 is on record?
**A.** 10.6 µM

**Q.** With `COc1cc([C@@H]2c3cc4c(cc3[C@@H](Nc3cccc5cc[nH]c35)[C@H]3COC(=O)[C@H]23)OCO4)cc(OC)c1OC` as the compound, how does the IC50 read?
**A.** 38.5 µM

**Q.** For `COc1cc([C@@H]2c3cc4c(cc3[C@@H](Nc3cccc5[nH]ccc35)[C@H]3COC(=O)[C@H]23)OCO4)cc(OC)c1OC`, which IC50 is on record?
**A.** 32.4 µM

Tested on: MCF7
Experiment: Antiproliferative activity against human MCF7 cells assessed as reduction in cell viability after 48 hrs by MTT assay
Assay type: functional, cell-based
Settings: MCF7, 48 h
How it was run: as §1

**Q.** With `COc1cc([C@@H]2c3cc4c(cc3[C@@H](Nc3ccc5cn[nH]c5c3)[C@H]3COC(=O)[C@H]23)OCO4)cc(OC)c1OC` as the compound, how does the IC50 read?
**A.** 0.8 µM

**Q.** Which IC50 does the source give for `COc1cc([C@@H]2c3cc4c(cc3[C@H](O)[C@H]3COC(=O)[C@H]23)OCO4)cc(OC)c1OC` [PODOFILOX] here?
**A.** 2.4 µM

**Q.** For `COc1cc([C@@H]2c3cc4c(cc3[C@@H](Nc3cccc5cc[nH]c35)[C@H]3COC(=O)[C@H]23)OCO4)cc(OC)c1OC`, which IC50 is on record?
**A.** 4.8 µM

**Q.** For `COc1cc([C@@H]2c3cc4c(cc3[C@@H](Nc3cccc5[nH]ccc35)[C@H]3COC(=O)[C@H]23)OCO4)cc(OC)c1OC`, which IC50 is on record?
**A.** 1.3 µM

Tested on: HMEC
Experiment: Antiproliferative activity against human HMEC cells assessed as reduction in cell viability after 48 hrs by MTT assay
Assay type: functional, cell-based
Settings: not given
How it was run: as §1

**Q.** For `COc1cc([C@@H]2c3cc4c(cc3[C@@H](Nc3ccc5cn[nH]c5c3)[C@H]3COC(=O)[C@H]23)OCO4)cc(OC)c1OC`, which IC50 is on record?
**A.** 52.5 µM

**Q.** For `COc1cc([C@@H]2c3cc4c(cc3[C@H](O)[C@H]3COC(=O)[C@H]23)OCO4)cc(OC)c1OC` [PODOFILOX], which IC50 is on record?
**A.** 5.6 µM

**Q.** With `COc1cc([C@@H]2c3cc4c(cc3[C@@H](Nc3cccc5cc[nH]c35)[C@H]3COC(=O)[C@H]23)OCO4)cc(OC)c1OC` as the compound, how does the IC50 read?
**A.** 45.5 µM

**Q.** With `COc1cc([C@@H]2c3cc4c(cc3[C@@H](Nc3cccc5[nH]ccc35)[C@H]3COC(=O)[C@H]23)OCO4)cc(OC)c1OC` as the compound, how does the IC50 read?
**A.** 64.2 µM

Target: Tubulin (Homo sapiens) (UniProt P68371+Q9H4B7+P0DPH7+P68366+Q13509+Q71U36+P04350+Q3ZCM7+P07437+P68363+Q9BQE3+Q6PEY2+Q13885+Q9BVA1+Q9BUF5)
Experiment: Inhibition of tubulin polymerization in human HeLa cells assessed as contracted and rounded cells with disordered abnormal spindles and chromosomal misalignment at 500 nM after 24 hrs by immunofluorescence based confocal microscopy
Assay type: cell-based
Settings: not given
How it was run: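 HeLa cells on glass coverslips were treated for 24 h at 25, 250 or 500 nM. They were fixed in 4% paraformaldehyde for 1 h and permeabilised with 0.2% Triton X-100 for 20 min. Cells were imaged by fluorescence and confocal microscopy.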

**Q.** For `COc1cc([C@@H]2c3cc4c(cc3[C@H](O)[C@H]3COC(=O)[C@H]23)OCO4)cc(OC)c1OC` [PODOFILOX], which inhibition is on record?
**A.** Active

Target: not listed separately
Experiment: Binding affinity to alpha/beta tubulin complex (unknown origin)
Parameters: species or system Homo sapiens
Settings: not given
How it was run: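 SPR assay: tubulin immobilized up to 800 mDeg (response units). Ligands were diluted two-fold from 80 µM to 2.5 µM in PBS with 0.5% (v/v) DMSO and injected at 60 µL/min for 300 s. Running buffer was PBS with 0.5% DMSO, at 25°C.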

**Q.** With `COc1cc([C@@H]2c3cc4c(cc3[C@@H](Nc3ccc5cn[nH]c5c3)[C@H]3COC(=O)[C@H]23)OCO4)cc(OC)c1OC` as the compound, how does the Ki read?
**A.** 0.03 µM

**Q.** With `COc1cc([C@@H]2c3cc4c(cc3[C@H](O)[C@H]3COC(=O)[C@H]23)OCO4)cc(OC)c1OC` [PODOFILOX] as the compound, how does the Ki read?
**A.** 0.27 µM

**Q.** With `COc1cc([C@@H]2c3cc4c(cc3[C@@H](Nc3cccc5cc[nH]c35)[C@H]3COC(=O)[C@H]23)OCO4)cc(OC)c1OC` as the compound, how does the Ki read?
**A.** 0.05 µM

**Q.** For `COc1cc([C@@H]2c3cc4c(cc3[C@@H](Nc3cccc5[nH]ccc35)[C@H]3COC(=O)[C@H]23)OCO4)cc(OC)c1OC`, which Ki is on record?
**A.** 0.1 µM
